Data as given in article PMC2813889 (Toxicon : official journal of the International Society on …, 2009).
Like-named read-outs stand apart in the source and are kept apart here.

What was measured:
[1] = target: protein phosphatase 2A (PP2A) (Homo sapiens, UniProt P67775); assay: Protein phosphatase 2A inhibition assay; assay type: biochemical
In short: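 Colorimetric PP2A inhibition after a published method. Samples incubated 1 h at room temperature and read at 405 nm. A standard curve of the parent toxin was prepared identically to the samples. Isolated metabolite concentrations were set by LC-MS against a single-point calibration (10 μL of 6.2 μM parent toxin, 50 ng). IC50 taken from activity versus log concentration curves.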

CYP3A4 = CYP3A4 (Homo sapiens, UniProt P08684); assay: Incubation of OA with recombinant CYP3A4 and CYP3A4 enzyme kinetics; assay type: in vitro ADME
Chain of CYP3A4 (P08684 whole entry): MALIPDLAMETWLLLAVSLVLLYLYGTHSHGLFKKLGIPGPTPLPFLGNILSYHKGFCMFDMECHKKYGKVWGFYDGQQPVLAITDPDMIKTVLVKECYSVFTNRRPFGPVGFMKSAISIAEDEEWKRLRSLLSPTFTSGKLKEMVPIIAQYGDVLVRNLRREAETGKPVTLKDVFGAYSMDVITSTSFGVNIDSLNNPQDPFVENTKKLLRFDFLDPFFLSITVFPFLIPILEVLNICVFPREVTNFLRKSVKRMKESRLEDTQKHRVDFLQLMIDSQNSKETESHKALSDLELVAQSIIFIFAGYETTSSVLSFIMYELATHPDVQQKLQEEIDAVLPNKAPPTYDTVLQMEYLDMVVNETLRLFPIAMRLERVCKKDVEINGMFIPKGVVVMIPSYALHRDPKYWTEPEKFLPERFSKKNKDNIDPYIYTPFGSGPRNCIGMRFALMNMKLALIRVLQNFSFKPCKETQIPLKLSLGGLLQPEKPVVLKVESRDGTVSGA

CYP3A5 = CYP3A5 (Homo sapiens, UniProt P20815); assay: Incubation of OA with recombinant CYP3A5; assay type: in vitro ADME; conditions: CYP 3A5 reaction, after 6 hrs of incubation
Chain of CYP3A5 (P20815 whole entry): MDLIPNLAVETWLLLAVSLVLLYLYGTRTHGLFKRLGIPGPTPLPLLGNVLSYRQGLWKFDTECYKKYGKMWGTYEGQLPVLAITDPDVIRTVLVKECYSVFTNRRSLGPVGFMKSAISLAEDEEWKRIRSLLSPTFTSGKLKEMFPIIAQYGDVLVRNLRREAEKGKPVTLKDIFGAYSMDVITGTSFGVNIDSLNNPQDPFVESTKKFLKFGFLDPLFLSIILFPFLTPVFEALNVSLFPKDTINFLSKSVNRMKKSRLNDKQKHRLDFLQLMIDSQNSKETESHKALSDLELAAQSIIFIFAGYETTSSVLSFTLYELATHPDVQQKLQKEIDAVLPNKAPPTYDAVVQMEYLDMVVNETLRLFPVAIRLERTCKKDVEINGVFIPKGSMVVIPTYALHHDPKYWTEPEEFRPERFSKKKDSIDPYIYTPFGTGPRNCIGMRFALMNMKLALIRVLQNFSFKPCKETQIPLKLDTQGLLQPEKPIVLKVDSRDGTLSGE

[2] = tested on: CYP1A1, 1A2, 2C8, 2C9, 2C19, 2D6, 2E1; assay: Incubation of OA with the seven other recombinant P450s; assay type: in vitro ADME, human; conditions: same incubation conditions, limit of detection 0.1 ng OA
[3] = Incubation of OA with pooled human liver microsomes; assay type: in vitro ADME; conditions: 5 mg mL^-1 protein, 5 μM OA, 37 °C, 30 min
various liver cell lines = conditions: depending on cell line; ref Souid-Mensi, et al., 2008; cited from earlier work

Chain of protein phosphatase 2A (PP2A) (P67775 whole entry): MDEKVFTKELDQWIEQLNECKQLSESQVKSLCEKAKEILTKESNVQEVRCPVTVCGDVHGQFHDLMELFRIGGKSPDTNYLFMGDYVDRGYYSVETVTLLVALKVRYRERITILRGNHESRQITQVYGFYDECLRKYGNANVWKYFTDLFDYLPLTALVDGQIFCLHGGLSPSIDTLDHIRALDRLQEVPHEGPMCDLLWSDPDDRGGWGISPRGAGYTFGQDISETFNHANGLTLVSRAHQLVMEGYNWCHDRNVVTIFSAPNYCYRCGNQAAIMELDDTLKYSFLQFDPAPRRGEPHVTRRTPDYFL

Molecule | IC50 [1] [pM] | overall yield of all four metabolites (CYP3A4; CYP3A4 reaction, after 6 hrs of incubation) [%] | Vmax for the oxidation of OA by CYP3A4 (CYP3A4; double-reciprocal plots, OA 10 μM to 100 μM, 300 pmol 3A4) | Km (CYP3A4; human, recombinant CYP3A4) [µM] | overall yield of all four metabolites (CYP3A5) [%] | metabolism of OA by the seven other P450s [2] | metabolite formation in pooled human liver microsomes [3] | LD50 for OA with various liver cell lines (various liver cell lines) [nM] | IC50 ([1]; read-out: IC50, inhibition of PP2A, 1 h at room temperature, read at 405 nm) [pM]
C=C1[C@@H](O)[C@@H]2O[C@]3(CC[C@H](/C=C/[C@@H](C)[C@@H]4CC(C)=C[C@@]5(O[C@H](C[C@@](C)(O)C(=O)O)CC[C@H]5O)O4)O3)CC[C@H]2O[C@@H]1[C@@H](O)C[C@H](C)[C@H]1O[C@@]2(CCCCO2)CC[C@H]1C [OA, Okadaic acid] | 610 | 31.3 | 7.23 nmol of metabolites nmol^-1 min^-1 | 73.4 | 6.1 | none of the seven other P450s metabolized OA | four metabolites, identical to those formed in CYP3A4 incubations, were produced | 10 to 100 | –
11S-hydroxy okadaic acid [metabolite 2] | – | – | – | – | – | – | – | – | 1340
